Assay [1] can be described thus: reducers of endogenous Her2 protein level, primary screen, SKBR3 breast tumor cells, AlphaScreen, ATP viability (AID 461;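 active = Her2 level under about 52% in both replicate screens, with viability over 70% of control, limit read from the data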;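 for Her2 level: lower value means less Her2 protein in the cells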;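 for viability: percent of carrier control wells set as 100% viability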). The conditions noted are these: 18-24 h, measured here: SKBR3 viability, ATP luminescence, at 10 µM.
Assay [2] has as its target Receptor tyrosine-protein kinase erbB-2 (Homo sapiens) (UniProt P04626). Described as above. The conditions noted are these: 18-24 h, at 10 µM, stronger effect = lower value.
The nature of assay [3]: SK-BR-3 cell growth inhibitors, pilot screen, 24 h, human (AID 572;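 active = viability at or below 10% of carrier control in both of two separate runs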;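 note: compound exposure lasted between 18 and 24 h rather than exactly 24 h; 100% = carrier-treated control wells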). The settings on record: SK-BR-3 viability, CellTiter-Glo luminescence, at 10 µM, stronger effect = lower value. Background: ATP-based viability assays read luminescence as a measure of living cells.
Assay [4] in a line: HUVEC growth inhibition – cell-based, human, primary screen (AID 575;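 active = viability at or below 30% in both replicate assays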;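 note: 100% = median of untreated cell wells with 0.1% DMSO on each plate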). The conditions noted are these: HUVEC proliferation, CellTiter-Glo luminescence, 72 h; at 10 µM; stronger effect = lower value. In short, it runs like this:
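material = primary HUVEC, no more than 12 passages | input = 1250 cells per well | controls = vehicle and MePR control wells | measured by = CTG luminescence | times = 72 h compound incubation | format = collagen-coated 384-well format | read-out = % viability vs DMSO wells | doses = single 10 µM dose, 0.1% DMSO, from 5x medium stock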

A short description of assay [5]: growth inhibitors of H69AR lung tumor, primary screen, human, duplicate replicates (AID 580;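 active = viability at or under a set limit in both replicates, limit being median viability minus 3 SD, cut at about 48% in these data, passing the limit was not always enough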;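 note: 100% = mean luminescence of untreated wells and 0% = no signal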). The settings on record: H69AR lung tumor cells viability, ATP luminescence, 72 h; at 10 µM; stronger effect = lower value.
Assay [6] can be described thus: reversal of MRP1-mediated doxorubicin resistance, pilot screen, H69AR cells, doxorubicin co-treatment (AID 601). The settings on record: CellTiter-Glo, 72 h, at 10 µM; for differential viability (reversal): stronger effect = higher value.
The nature of assay [7]: 384-well plate pilot, post-Golgi transport modulator project, inhibition of yeast transport mutant growth (AID 636; in the data active = inhibition above about 31%). The conditions noted are these: absorbance 615 nm, about 18 h, stronger effect = higher value.
Assay [8] in a line: growth suppression of yeast trafficking mutant, preliminary HTS, modulators of trafficking downstream of Golgi apparatus project, 1536-format plate, OD 615 nm (AID 637; in the data active = inhibition above about 30%). The settings on record: yeast transport mutant growth, absorbance 615 nm, 18 h; stronger effect = higher value.
The mark [9] stands for this setting: H69AR cells + 2 uM doxorubicin, measured here: viability with 2 uM doxorubicin, stronger effect = lower value.
Setting [10] is: H69AR cells, compound alone cytotoxicity.

Activity calls are given as the source filed them.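 Rule for the calls, unless noted: active = viability loss from added drug above about 55%, and viability with drug at most 40%, in both replicates (limit read from the data, passing the limit was not always enough); inconclusive = both conditions met in only one replicate; inactive = neither replicate meets both conditions.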

Chain of Receptor tyrosine-protein kinase erbB-2 (Homo sapiens) (P04626 whole entry, looked up): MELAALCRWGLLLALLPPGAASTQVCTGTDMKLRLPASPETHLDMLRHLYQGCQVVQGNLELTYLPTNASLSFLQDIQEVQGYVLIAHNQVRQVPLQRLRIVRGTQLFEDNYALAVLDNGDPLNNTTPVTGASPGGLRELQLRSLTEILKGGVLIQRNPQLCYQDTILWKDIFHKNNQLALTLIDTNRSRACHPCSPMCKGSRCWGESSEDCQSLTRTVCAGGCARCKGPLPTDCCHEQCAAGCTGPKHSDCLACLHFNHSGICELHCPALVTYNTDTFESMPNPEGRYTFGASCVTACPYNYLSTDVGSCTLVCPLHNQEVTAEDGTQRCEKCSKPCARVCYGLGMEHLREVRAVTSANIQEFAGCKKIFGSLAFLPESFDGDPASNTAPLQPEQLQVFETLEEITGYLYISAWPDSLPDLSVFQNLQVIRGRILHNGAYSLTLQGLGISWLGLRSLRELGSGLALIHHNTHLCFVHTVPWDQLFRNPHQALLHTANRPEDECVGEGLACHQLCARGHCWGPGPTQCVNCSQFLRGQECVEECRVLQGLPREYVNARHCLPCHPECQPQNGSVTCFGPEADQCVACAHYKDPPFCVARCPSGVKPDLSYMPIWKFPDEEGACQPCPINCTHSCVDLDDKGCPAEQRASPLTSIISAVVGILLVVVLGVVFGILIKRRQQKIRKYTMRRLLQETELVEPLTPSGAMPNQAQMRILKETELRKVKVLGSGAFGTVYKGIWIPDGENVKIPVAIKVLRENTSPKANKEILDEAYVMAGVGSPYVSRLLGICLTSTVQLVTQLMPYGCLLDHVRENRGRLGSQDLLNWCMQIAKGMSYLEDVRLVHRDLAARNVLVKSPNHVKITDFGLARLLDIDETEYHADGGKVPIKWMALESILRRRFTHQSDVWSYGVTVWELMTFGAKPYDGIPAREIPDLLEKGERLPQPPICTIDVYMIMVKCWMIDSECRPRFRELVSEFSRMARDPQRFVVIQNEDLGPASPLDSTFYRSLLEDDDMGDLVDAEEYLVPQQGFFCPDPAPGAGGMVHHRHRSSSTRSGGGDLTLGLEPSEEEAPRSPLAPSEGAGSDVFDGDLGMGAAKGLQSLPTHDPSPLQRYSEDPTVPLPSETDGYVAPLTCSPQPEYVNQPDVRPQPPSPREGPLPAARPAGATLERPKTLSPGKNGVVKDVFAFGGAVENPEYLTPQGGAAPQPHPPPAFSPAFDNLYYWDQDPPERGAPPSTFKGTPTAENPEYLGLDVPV

In general, viability refers to a read-out of living cells in per cent, often relative to untreated cells. For orientation: inhibition means the change of the read-out against control, counted positive when it falls. Consider `O=C(CSc1nnc2ncccn12)N1CCCCCC1`, for which the viability in assay [1] was 102%; in assay [3] it was 102% (inactive); in assay [4] it was 103% (inactive); in assay [5] it was 107% (inactive); in assay [6] (setting [9]), 91.3%; in assay [6] (setting [10]), 107%. For the same compound, the Her2 level in assay [2] was 85% (inactive). In addition, in assay [6] (H69AR cells + 2 uM doxorubicin), the differential viability (reversal) was 15.6% (inactive). For the same compound, the inhibition in assay [7] is -3.84% (inactive); in assay [8] it was -7.3% (inactive).

With `O=c1c(F)cn(C2CCCO2)c(=O)n1Cc1c(F)cccc1Cl` (stereo not given), the viability in assay [1] is 94.5%; in assay [3], 94.5% (inactive); in assay [4], 92.8% (inactive); in assay [5], 91.1% (inactive); in assay [6] (setting [9]), 93.2%; in assay [6] (setting [10]), 91.1%. Also, the Her2 level in assay [2] is 94% (inactive). In addition, the differential viability (reversal) in assay [6] (H69AR cells + 2 uM doxorubicin) is -2.1% (inactive). The inhibition in assay [7] was -0.13% (inactive); in assay [8], -8.39% (inactive).

For `CCC(=O)Nc1ccc(F)c(Cl)c1`, the viability was 108% in assay [1]; 108% (inactive) in assay [3]; 97.9% (inactive) in assay [4]; 94.7% (inactive) in assay [5]; 91.1% in assay [6] (setting [9]); 94.7% in assay [6] (setting [10]). In addition, the Her2 level in assay [2] was 99% (inactive). Further, the differential viability (reversal) in assay [6] (H69AR cells + 2 uM doxorubicin) is 3.67% (inactive). In addition, the inhibition in assay [7] was -6.53% (inactive); in assay [8] it was 3.71% (inactive).

For `O=C(c1cc2cc(Cl)cc(Cl)c2oc1=O)N1CCOCC1`, the viability in assay [1] is 76%; in assay [3], 76% (inactive); in assay [4], 96% (inactive); in assay [5] it was 88.4% (inactive); in assay [6] (setting [9]), 87.7%; in assay [6] (setting [10]), 88.4%. The Her2 level in assay [2] is 82.5% (inactive). Moreover, the differential viability (reversal) in assay [6] (H69AR cells + 2 uM doxorubicin) is 0.725% (inactive). The inhibition in assay [7] was -6.35% (inactive); in assay [8] it was 3.44% (inactive).

With `CCCn1c(SCC(=O)N2CCN(c3ccccc3)CC2)nc2ccccc2c1=O`, the viability in assay [1] was 117%; in assay [3] it was 117% (inactive); in assay [4] it was 70.7% (inactive); in assay [5], 83.8% (inactive); in assay [6] (setting [9]), 83.8%; in assay [6] (setting [10]), 83.8%. Moreover, in assay [2], the Her2 level is 90.5% (inactive). Further, the differential viability (reversal) in assay [6] (H69AR cells + 2 uM doxorubicin) is 0.045% (inactive). Besides, the inhibition in assay [7] was 8.38% (inactive); in assay [8], 32.7% (active).

Take `COCCn1nnnc1CN(Cc1cccnc1)Cc1cc2cc(OC)ccc2[nH]c1=O`: the viability in assay [1] was 91%; in assay [3] it was 91% (inactive); in assay [4] it was 98.6% (inactive); in assay [5], 88.3% (inactive); in assay [6] (setting [9]) it was 79.5%; in assay [6] (setting [10]), 88.3%. The Her2 level in assay [2] is 75% (inactive). In assay [6] (H69AR cells + 2 uM doxorubicin), the differential viability (reversal) was 8.82% (inactive). In addition, the inhibition is -7.07% (inactive) in assay [7] and 4.26% (inactive) in assay [8].

On to `COc1cccc(NC(=O)COC(=O)c2ccco2)c1`, for which the viability in assay [1] is 112%; in assay [3] it was 112% (inactive); in assay [4], 97.6% (inactive); in assay [5], 83.8% (inactive); in assay [6] (setting [9]) it was 81.1%; in assay [6] (setting [10]) it was 83.8%. The Her2 level in assay [2] was 94% (inactive). The differential viability (reversal) in assay [6] (H69AR cells + 2 uM doxorubicin) is 2.71% (inactive). Moreover, the inhibition in assay [7] was -6.8% (inactive); in assay [8], -1.27% (inactive).

As to `COc1cc(-c2nnc(SCC(=O)c3cc(C)n(CC4CCCO4)c3C)o2)cc(OC)c1OC` (stereo not given), the viability was 104% in assay [1]; 104% (inactive) in assay [3]; 76.4% (inactive) in assay [4]; 77.5% (inactive) in assay [5]; 79.5% in assay [6] (setting [9]); 77.5% in assay [6] (setting [10]). The Her2 level in assay [2] is 66.5% (inactive). For the same compound, the differential viability (reversal) in assay [6] (H69AR cells + 2 uM doxorubicin) was -2% (inactive). The inhibition is -5.95% (inactive) in assay [7] and -4.83% (inactive) in assay [8].

For `O=C(OCn1nnc2ccccc2c1=O)C1CCN(S(=O)(=O)c2cccs2)CC1`, the viability in assay [1] is 97%; in assay [3] it was 97% (inactive); in assay [4], 97.7% (inactive); in assay [5], 105% (inactive); in assay [6] (setting [9]), 104%; in assay [6] (setting [10]), 105%. The Her2 level in assay [2] was 133% (inactive). For the same compound, in assay [6] (H69AR cells + 2 uM doxorubicin), the differential viability (reversal) is 1.22% (inactive). Further, the inhibition in assay [7] was 1.54% (inactive); in assay [8] it was -4.67% (inactive).

Turning to `COc1ccc(C2(C(=O)N3CCCC3)CCOCC2)cc1OC`, the viability is 88.5% in assay [1]; 88.5% (inactive) in assay [3]; 82.2% (inactive) in assay [4]; 97.2% (inactive) in assay [5]; 87.8% in assay [6] (setting [9]); 97.2% in assay [6] (setting [10]). In addition, the Her2 level in assay [2] was 126% (inactive). Also, the differential viability (reversal) in assay [6] (H69AR cells + 2 uM doxorubicin) was 9.43% (inactive). The inhibition in assay [7] is 3.21% (inactive); in assay [8], -11% (inactive).

Consider `CCN1C(=O)N(CC)C2C1N(C(C)=O)C(=O)N2C(C)=O` (stereo not given), for which the viability is 107% in assay [1]; 107% (inactive) in assay [3]; 104% (inactive) in assay [4]; 94.8% (inactive) in assay [5]; 83% in assay [6] (setting [9]); 94.8% in assay [6] (setting [10]). Also, the Her2 level in assay [2] is 102% (inactive). Besides, in assay [6] (H69AR cells + 2 uM doxorubicin), the differential viability (reversal) is 11.9% (inactive). In addition, the inhibition in assay [7] is -5.66% (inactive); in assay [8], -2.18% (inactive).

As for `COc1ccc(NC(=O)Cn2nnc(-c3ccccc3N)n2)cc1OC`, the viability in assay [1] is 106%; in assay [3], 106% (inactive); in assay [4], 94.4% (inactive); in assay [5], 97.8% (inactive); in assay [6] (setting [9]), 93.3%; in assay [6] (setting [10]), 97.8%. The Her2 level in assay [2] was 108% (inactive). In assay [6] (H69AR cells + 2 uM doxorubicin), the differential viability (reversal) is 4.44% (inactive). The figures for the inhibition in assay [7] and in assay [8] were -5.07% (inactive) and 10% (inactive), respectively.

In the case of `CC1C(O)=C(c2nc3ccccc3[nH]2)C(=N)N1c1ccccc1` (stereo not given), the viability in assay [1] was 110%; in assay [3], 110% (inactive); in assay [4] it was 50.5% (inactive); in assay [5], 16% (active); in assay [6] (setting [9]), 55%; in assay [6] (setting [10]) it was 16%. Moreover, the Her2 level in assay [2] is 83% (inactive). Moreover, the differential viability (reversal) in assay [6] (H69AR cells + 2 uM doxorubicin) is -39% (inactive). Besides, the inhibition was -6.71% (inactive) in assay [7] and -10.6% (inactive) in assay [8].

Regarding `C/C(=N\O)C(=O)NCc1ccccn1`, the viability in assay [1] was 102%; in assay [3], 102% (inactive); in assay [4], 85.3% (inactive); in assay [5] it was 92.2% (inactive); in assay [6] (setting [9]), 96.4%; in assay [6] (setting [10]) it was 92.2%. The Her2 level in assay [2] was 134% (inactive). In addition, the differential viability (reversal) in assay [6] (H69AR cells + 2 uM doxorubicin) is -4.16% (inactive). The inhibition was 4.61% (inactive) in assay [7] and 11.2% (inactive) in assay [8].

In the case of `CC(C)(C)OC(=O)N1CCCC1C(=O)N1CCc2ccccc21` (stereo not given), the viability in assay [1] is 95.5%; in assay [3], 95.5% (inactive); in assay [4], 94.9% (inactive); in assay [5] it was 84.9% (inactive); in assay [6] (setting [9]) it was 89.4%; in assay [6] (setting [10]), 84.9%. Moreover, the Her2 level in assay [2] was 86% (inactive). In addition, in assay [6] (H69AR cells + 2 uM doxorubicin), the differential viability (reversal) was -4.58% (inactive). The figures for the inhibition in assay [7] and in assay [8] were 1.17% (inactive) and -3.81% (inactive), respectively.

With `Cc1ccc2[nH]c(=O)c(CN(CCCN3CCOCC3)C(=O)Nc3cccc(Cl)c3)cc2c1`, the viability is 75.5% in assay [1]; 75.5% (inactive) in assay [3]; 47% (inactive) in assay [4]; 55.4% (inactive) in assay [5]; 49.9% in assay [6] (setting [9]); 55.4% in assay [6] (setting [10]). The Her2 level in assay [2] is 75% (inactive). The differential viability (reversal) in assay [6] (H69AR cells + 2 uM doxorubicin) was 5.47% (inactive). Moreover, the results for the inhibition in assay [7] and in assay [8] were -3.33% (inactive) and 2.13% (inactive), respectively.

These data come from PubChem BioAssay.
